Hit rate of the full screen: of about 220,000 compounds, about 1,000 (0.45%) were called active. This is one part of a sample in which actives are shown more often than they occur.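 The calls were made as follows: active = plate z-score of nuclear minus cytoplasmic receptor signal below a set negative limit, without overly bright fluorescence or cell loss (cut at about -3.5 in these data, passing the limit was not always enough); inactive = the rest, inconclusive results apart.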
Assay: inhibitors of GR-EGFP nuclear translocation, primary screen, dynein cargo transport inhibitor project, imaging, high-content, 3617.4 mouse cells (AID 1381)
Conditions: stimulated with dexamethasone, 1 µM
How it was run: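 Schedule: 48 h induction, then 1 h compound, then 30 min agonist, 37 °C. Buffer or medium: tetracycline-free induction medium containing charcoal-stripped FBS. Reagent: 1.0 µM final dexamethasone stimulus. Evaluation: nuclear versus cytoplasmic GR-EGFP signal, averaged per well. Signal: high-content fluorescence imaging after fixation.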

[1] = measured here: cell count per field, at 50 µM
[2] = measured here: cytoplasmic GR-EGFP intensity, at 50 µM, stronger effect = higher value
[3] = measured here: nuclear GR-EGFP intensity, at 50 µM, stronger effect = lower value
[4] = measured here: cell count per field, at 20 µM
[5] = measured here: cytoplasmic GR-EGFP intensity, at 20 µM, stronger effect = higher value
[6] = measured here: nuclear GR-EGFP intensity, at 20 µM, stronger effect = lower value

SMILES | z-score (at 50 µM, stronger effect = lower value) | z-score [1] | z-score [2] | z-score [3] | z-score (at 20 µM, stronger effect = lower value) | z-score [4] | z-score [5] | z-score [6]
CCN(CC)c1ccc2oc(=O)c(C)nc2c1 | -4.98 (active) | 0.102 | 1.35 | -2.69 |  |  |  | 
C/C(=N\NC(=O)c1nc(C)cc(C)n1)c1ccccc1 |  |  |  |  | 1.7 (inactive) | -1.78 | 0.199 | 1.06
COc1cc(/C=N\NC(=O)CNC(=O)c2cccc([N+](=O)[O-])c2)ccc1O |  |  |  |  | 2.51 (inactive) | -1.15 | 0.0365 | 1.56
O=C(Nc1ccc(F)cc1)C1CCN(C(=O)c2ccc([N+](=O)[O-])cc2)CC1 |  |  |  |  | -0.907 (inactive) | 0.228 | 0.208 | -0.321
CCCCCCc1cc2cc(-c3nnc(-c4cccc(OC)c4)o3)c(=O)oc2cc1O | -2.6 (inactive) | -0.146 | 22.1 | 2.79 |  |  |  | 
O=C(/C=C/c1ccccc1)c1ccccc1O |  |  |  |  | -0.596 (inactive) | 0.171 | -0.18 | 0.0198
Cc1cccc(OP(=O)(Nc2c(C)n(C)n(-c3ccccc3)c2=O)Oc2cccc(C)c2)c1 |  |  |  |  | 1.6 (inactive) | -1.31 | -0.218 | 1.25
Cc1cc(C(=O)NCCc2ccc(Cl)cc2)n(-c2ccccc2)n1 |  |  |  |  | -5.24 (active) | -1.31 | 0.343 | -3.12
COC(=O)/C=C\C(=O)Nc1cccc([N+](=O)[O-])c1 |  |  |  |  | -4.05 (active) | -0.741 | 1.08 | -2.26
CC1C/C(=N/NC(=O)c2cccs2)CC(C)(C)C1 (stereo not given) |  |  |  |  | -1.02 (inactive) | 0.142 | -0.107 | -0.387
CS(=O)(=O)c1ccc(Cl)c(NC(=O)Nc2ccccc2)c1 |  |  |  |  | 1.27 (inactive) | -0.472 | -0.245 | 0.728
Cc1nnc(SCCCCSc2nnc(C)c(=O)[nH]2)[nH]c1=O |  |  |  |  | -0.311 (inactive) | -0.339 | -0.259 | -0.0707
C/C(CC(=O)Nc1cccc(F)c1)=N\NC(=O)C(=O)NC1CCCCC1 |  |  |  |  | -0.0686 (inactive) | 0.185 | -0.304 | -0.00364
COc1ccc(-c2cc(C(F)(F)F)nc(S(C)(=O)=O)n2)cc1OC |  |  |  |  | -5.48 (active) | 0.235 | 1.61 | -2.61
COc1ccccc1NC(=O)c1ccc(C)s1 | 0.335 (inactive) | -0.862 | -0.265 | 0.226 |  |  |  | 
Cc1cc(C)c2c3c(sc2n1)C(c1ccccc1)C(C#N)=C(N)O3 (stereo not given) | -4.27 (active) | 2.33 | 1.49 | -2.28 |  |  |  | 
COc1ccc(C(=O)NCC(=O)N/N=C/c2ccc([N+](=O)[O-])o2)cc1OC |  |  |  |  | -4.33 (active) | 0.928 | 0.52 | -1.68
Cc1ccc(S(=O)(=O)NC(=O)N2CCCN(Cc3ccc(F)cc3)CC2)cc1 |  |  |  |  | -0.425 (inactive) | 0.12 | -0.231 | -0.245
Nn1cnnc1N/N=C/c1cc([N+](=O)[O-])c(Cl)cc1Cl |  |  |  |  | 0.859 (inactive) | -0.348 | 0.536 | 0.371
Cc1cccc(C)c1NC1=NC(=S)N(c2ccc(N(C)C)cc2)C1(C)C |  |  |  |  | 1.25 (inactive) | 0.0641 | -0.0144 | 0.985
Cc1ccc(Cn2c(NC(=O)c3ccco3)nc3ccccc32)cc1 |  |  |  |  | 0.337 (inactive) | -0.00289 | -0.18 | 0.336
COCC1CCCN(Cc2nc(-c3ccc4c(c3)OCO4)no2)C1 (stereo not given) |  |  |  |  | 0.118 (inactive) | 0.19 | -0.27 | 0.224
Brc1ccc2c(c1)[C@H]1OCC[C@H]1[C@@H](c1cccs1)N2 |  |  |  |  | 1.51 (inactive) | -1.61 | -0.149 | 1.53
CCC1=C/C(=C\c2ccc3c(c2)OCO3)C(=O)S1 |  |  |  |  | -3.72 (active) | 0.295 | 0.919 | -1.39

SMILES | z-score (at 50 µM, stronger effect = lower value) | z-score [1] | z-score [2] | z-score [3] | z-score (at 20 µM, stronger effect = lower value) | z-score [4] | z-score [5] | z-score [6]
O=C(O)c1ccccc1OCc1ccccc1Cl |  |  |  |  | 1.56 (inactive) | -0.166 | -0.834 | 1.06
CC(OC(=O)c1ccccc1N1C(=O)C2C3CCC(C3)C2C1=O)C(=O)c1ccccc1 (stereo not given) |  |  |  |  | 0.064 (inactive) | -1.14 | -0.233 | -0.118
O=C(NCCCN1CCCCC1)c1ccc2c(c1)NC(=O)C(N1CCOCC1)S2 (stereo not given) |  |  |  |  | 0.104 (inactive) | -0.224 | -0.224 | -0.851
Cc1ccc(OCC(=O)Nc2cccc3c2CCCC3)cc1C |  |  |  |  | -0.29 (inactive) | 0.502 | -0.193 | -0.445
CC(=O)Nc1ccccc1OC(=O)N1CCOCC1 | -0.424 (inactive) | 0.445 | -0.192 | -0.0276 |  |  |  | 
CC1(C)CCSC(/C=C/c2ccccc2)=N1 |  |  |  |  | -6.85 (active) | 1.01 | 1.09 | -2.95
Cc1ccc(NC(=O)CN(C)Cc2ccc(F)cc2)c([N+](=O)[O-])c1 |  |  |  |  | -0.244 (inactive) | -0.235 | -0.22 | -0.284
O=c1oc(/C=C/c2ccccc2)nc2ccccc12 |  |  |  |  | 1.7 (inactive) | -1.1 | -0.0815 | 0.729
Cc1c(Cl)cccc1NC(=O)CC1SC(=NCC2CCCO2)NC1=O (stereo not given) |  |  |  |  | -0.0448 (inactive) | -0.163 | -0.258 | 0.413
CN1CCN(C(=O)/C(=C\c2cccs2)NC(=O)c2cccs2)CC1 |  |  |  |  | -0.757 (inactive) | 1.17 | -0.214 | -0.212
COc1ccc(C)cc1NC(=S)Nc1ccccc1SC |  |  |  |  | -0.497 (inactive) | 0.252 | -0.293 | -0.178
COc1ccc(CCNC(=O)c2ccc(CS(=O)(=O)c3ccc(Br)cc3)o2)cc1OC |  |  |  |  | 0.736 (inactive) | 0.162 | -0.215 | 0.28
Nc1ccccc1SC(C[N+](=O)[O-])c1ccccc1 (stereo not given) |  |  |  |  | -4.57 (active) | -0.167 | 2.56 | -1.84
CC1=C/C(=N\S(=O)(=O)c2ccccc2)C(C(C)C)=CC1=O |  |  |  |  | -0.707 (inactive) | -0.217 | -0.313 | 0.209
O=C(CCc1nnc(CCCCc2ccccc2)o1)NC(c1cccnc1)C(F)(F)F (stereo not given) |  |  |  |  | -0.699 (inactive) | 1.17 | -0.266 | -0.517
CCOC(=O)C(=CNc1cccc(C)n1)C(=O)OCC |  |  |  |  | 0.995 (inactive) | 0.752 | -0.214 | 0.879
O=C(NNS(=O)(=O)Cc1ccccc1)c1ccc([N+](=O)[O-])cc1 |  |  |  |  | -0.775 (inactive) | 0.134 | -0.751 | -0.634
Cc1cc(-c2n[nH]c(=S)n2/N=C/c2ccco2)n[nH]1 |  |  |  |  | 0.146 (inactive) | -0.499 | -0.239 | -0.0329
Cc1ccc(-c2cc(C(=O)NCC3CCCO3)c3ccccc3n2)o1 (stereo not given) | -4.29 (active) | 0.456 | 0.668 | -1.96 |  |  |  | 
COc1ccccc1NS(=O)(=O)N(C)C |  |  |  |  | -0.0864 (inactive) | 0.4 | -0.101 | 0.17
COCCN(CCOC)C(=S)Nc1ccccc1Cl |  |  |  |  | -0.23 (inactive) | 0.546 | 0.025 | -0.44
COc1cc(OC)nc(S(C)(=O)=O)n1 |  |  |  |  | 0.268 (inactive) | -0.196 | -0.228 | -0.13
Cc1ccc(S(=O)(=O)N(C)c2ccc(OCC(=O)NC3=NCCS3)cc2)cc1 |  |  |  |  | 0.77 (inactive) | -1.53 | 0.171 | 1.46
Cc1c(C#N)c(NC(=O)c2ccccc2)n(Cc2ccccc2)c1C |  |  |  |  | -0.291 (inactive) | 0.341 | -0.155 | -0.456

SMILES | z-score (at 50 µM, stronger effect = lower value) | z-score [1] | z-score [2] | z-score [3] | z-score (at 20 µM, stronger effect = lower value) | z-score [4] | z-score [5] | z-score [6]
COc1ccc(-c2csc(-c3cccs3)n2)cc1OC |  |  |  |  | 0.847 (inactive) | 0.288 | -0.331 | 0.694
Cc1nn(C)c(Oc2ccccc2)c1[N+](=O)[O-] |  |  |  |  | -0.413 (inactive) | 0.292 | -0.104 | 0.119
O=C(NCc1ccc(F)cc1)C(c1ccccc1)N(C(=O)c1csnn1)C1CC1 (stereo not given) |  |  |  |  | 2.29 (inactive) | -1.97 | -0.277 | 0.843
Cc1cc(NC(=O)Nc2ccc(Cl)cc2)n(-c2ccccc2)n1 |  |  |  |  | -0.438 (inactive) | -0.392 | -0.229 | 0.639
Nc1nnn(CC(=O)N/N=C/c2ccc(O)cc2)n1 |  |  |  |  | -0.272 (inactive) | 0.973 | -0.243 | 0.283
C=CCn1cc(C(=O)NCc2ccc(Cl)cc2)c(=O)c2cc(S(=O)(=O)N(CC)CC)ccc21 |  |  |  |  | 0.479 (inactive) | -0.781 | -0.191 | 1.32
O=C(Nc1ccccc1Cl)c1ccc2nsnc2c1 |  |  |  |  | -0.891 (inactive) | 0.488 | -0.235 | -0.5
CCOc1cc(N2CCOCC2)c(OCC)cc1NC(=O)C1=NN(c2cccc(C)c2)C(=O)CC1 |  |  |  |  | 0.424 (inactive) | 0.873 | -0.249 | -0.0907
COc1ccc(Cl)cc1CSc1ncn[nH]1 |  |  |  |  | 1 (inactive) | -0.49 | -0.24 | 0.812
CC(C)(C)OC(=O)NCCCCCC(=O)N/N=C/c1coc2ccccc2c1=O |  |  |  |  | -0.131 (inactive) | -0.0505 | -0.202 | -0.314
O=C1/C(=C/c2ccc3c(c2)OCO3)CCC/C1=C\c1ccc2c(c1)OCO2 |  |  |  |  | 0.645 (inactive) | -1.87 | 1.28 | 0.356
C[C@@H](NC(=O)OC(C)(C)C)c1nnc(S(=O)(=O)Cc2ccccc2)o1 |  |  |  |  | -5.36 (active) | 0.73 | 1.44 | -2.38
Nc1ccccc1SCc1cc([N+](=O)[O-])cc2c1OCOC2 |  |  |  |  | -0.839 (inactive) | 0.822 | 3.91 | 0.0233
COc1ccc(C(=O)NCC(=O)N/N=C/c2ccc([N+](=O)[O-])s2)cc1OC |  |  |  |  | -0.653 (inactive) | 0.617 | -0.211 | -0.24
O=C(Nc1ccccc1)OCc1cc(-c2ccc(Cl)cc2)on1 |  |  |  |  | 1.93 (inactive) | -1.86 | -0.165 | 1.78
COc1cc2c(cc1O)C(SC)=NC(C)(C)C2 | -4 (active) | -1.21 | 2.4 | -1.15 |  |  |  | 
N#CC1=C(N)Oc2c(sc3ccccc23)C1c1ccco1 (stereo not given) |  |  |  |  | -0.943 (inactive) | 0.511 | 0.878 | 0.0658
Cc1ccc2nc(Nc3ncc4c(n3)CC(C)(C)CC4=O)nc(C)c2c1 |  |  |  |  | 0.135 (inactive) | 0.445 | -0.285 | -0.00084
COC(=O)c1ccc(CSc2nnc(N)s2)o1 |  |  |  |  | -0.747 (inactive) | 0.802 | -0.292 | -0.243
C=CCOC(=O)C1=C(C)OC(N)=C(C#N)C1c1ccc(F)cc1 (stereo not given) |  |  |  |  | -1.1 (inactive) | 0.643 | -0.165 | -0.354
COc1ccc(CN(Cc2ccc(OC)cc2)C(=O)c2cccs2)cc1 |  |  |  |  | -0.594 (inactive) | 0.82 | -0.256 | -0.492
CN(CCc1ccccn1)C(=O)CCC1CCCN(Cc2ccccc2OC(F)F)C1 (stereo not given) |  |  |  |  | -0.0542 (inactive) | 0.0326 | -0.306 | 0.247
